Reference: ChEMBL document CHEMBL1138033, “S-alkylated homocysteine derivatives: new inhibitors of human betaine-homocysteine S-methyltransferase” (J Med Chem, 2006)

Columns and labels:
[1] = molecular target: T1, Betaine--homocysteine S-methyltransferase 1 (Homo sapiens) (UniProt Q93088); assay: Inhibition of human BHMT at 20 uM
T1 sequence (whole entry): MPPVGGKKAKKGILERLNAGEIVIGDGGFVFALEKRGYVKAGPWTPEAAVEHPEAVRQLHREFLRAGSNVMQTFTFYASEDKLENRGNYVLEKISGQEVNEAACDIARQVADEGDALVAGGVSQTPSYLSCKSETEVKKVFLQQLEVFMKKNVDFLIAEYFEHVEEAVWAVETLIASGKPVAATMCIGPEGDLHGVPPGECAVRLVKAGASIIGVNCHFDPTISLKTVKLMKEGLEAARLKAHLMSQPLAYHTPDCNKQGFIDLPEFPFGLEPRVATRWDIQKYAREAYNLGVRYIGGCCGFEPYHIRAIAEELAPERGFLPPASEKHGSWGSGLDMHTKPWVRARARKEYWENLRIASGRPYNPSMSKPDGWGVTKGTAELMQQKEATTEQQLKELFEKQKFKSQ
Summary of the method: (§1)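 Recombinant human BHMT (0.2 µM) premixed with inhibitor, then 100 µM D,L-homocysteine and 250 µM N-methyl-¹⁴C-betaine (0.05 µCi) added; 50 mM K-phosphate pH 7.5, 10 mM β-mercaptoethanol, 37°C for 30 min. Radiolabel incorporation read against enzyme-free blanks; triplicates, percent relative to no-inhibitor control.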

[2] = molecular target: T1, Betaine--homocysteine S-methyltransferase 1 (Homo sapiens); assay: Inhibition of human BHMT at 1 uM; summary of the method: as §1
[3] = molecular target: T2, Betaine--homocysteine S-methyltransferase 1 (Homo sapiens, UniProt Q93088); assay: Inhibition of human BHMT
T2 sequence (Q93088 whole entry): T1 sequence (whole entry)
Summary of the method: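 Recombinant human BHMT (0.2 µM) mixed with inhibitor at ten concentrations, then 1 mM D,L-homocysteine and 2 mM betaine (¹⁴C-methyl labelled, 0.15 µCi) added in 50 mM K-phosphate pH 7.5 with 10 mM β-mercaptoethanol; 30 min at 37°C. Enzyme-free blanks subtracted. IC50 by nonlinear regression; points in duplicate, three independent assays.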

SMILES | inhibition [1] | inhibition [2] | IC50 [3]
NC(CCSCC(=O)NCP(=O)(O)O)C(=O)O (racemic) | 8.8% | – | –
NC(CCS(=O)(=O)CCCCC(=O)O)C(=O)O (racemic) | 28.8% | – | –
NC(CCSCCCCCC(=O)O)C(=O)O (racemic) | 100% | 99.9% | 0.2 µM
NC(CC[S+]([O-])CC(N)C(=O)O)C(=O)O (stereo not given) | 9.5% | – | –
NC(CC[S+]([O-])CCCCC(=O)O)C(=O)O (racemic) | 97.3% | 67.8% | 5 µM
NC(CCSSCCC(N)C(=O)O)C(=O)O (stereo not given) | 0% | – | –
NC(CCSCc1ccc(CC(=O)O)cc1)C(=O)O (racemic) | 10.1% | – | –
NC(CCSc1ccccc1C(=O)O)C(=O)O (racemic) | 42.5% | – | –
N[C@@H](CSCCCCC(=O)O)C(=O)O | 0% | – | –
NC(CCSc1ccc(C(=O)O)cc1)C(=O)O (racemic) | 98.6% | 84.8% | 7 µM
COC(=O)C(N)CCSCC(=O)NCP(=O)(O)O (racemic) | 0% | – | –
NC(CCSc1cccc(C(=O)O)c1)C(=O)O (racemic) | 12.8% | – | –

Continued, values first:

inhibition [1] | inhibition [2] | IC50 [3] | SMILES
100% | 98.3% | – | NC(CCSCCCCC(=O)O)C(=O)O (racemic)
20.5% | – | – | CSCSCCC(N)C(=O)O (racemic)
97.8% | 74% | 5.7 µM | NC(CCSCCCCP(=O)(O)O)C(=O)O (racemic)
25.5% | – | – | NC(CCSCCOCP(=O)(O)O)C(=O)O (racemic)
0% | – | – | C=CCSCCC(N)C(=O)O (racemic)
89.8% | 55.3% | – | NC(CCSCC[S+]([O-])CC(=O)O)C(=O)O (racemic)
30% | 0% | – | NC(CCSSCCC(=O)O)C(=O)O (racemic)
100% | 96.8% | 0.096 µM | NC(CCSCCSCC(=O)O)C(=O)O (racemic)
20.1% | – | – | NC(CCSCCCC(=O)O)C(=O)O (racemic)
18.8% | – | – | NC(CCSCC(N)C(=O)O)C(=O)O (stereo not given)
